Test results as given in PMC9488007 (Environmental Science and Ecotechnology, 2020).
In brackets after ≈: the same amount, converted by molar mass.

Columns and labels:
Desorption isotherms = format: physicochemical
[1] = Desorption kinetics of bisphenols from bisphenol-attached PVC microplastics; format: physicochemical
Outline: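 Bisphenol-loaded PVC from the adsorption step was placed in water or simulated intestinal fluid (NaCl 0.12 M, Na2CO3 0.02 M, sodium taurocholate 15.5 mM) in sealed 1 L glass bottles. Bottles were agitated rotationally at 200 rpm in an oil bath. Bisphenol was measured in filtered supernatant at intervals from 0 to 75 h. Run in triplicate.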

[2] = Adsorption of bisphenols onto PVC microplastics; format: physicochemical; details: 1.5 g PVC microplastics in 1 L, 48 h, room temperature
Outline: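 Each bisphenol was dissolved in ethanol, then diluted in a 1 L glass bottle to initial concentrations of 0 to 1.0 mg L-1. PVC microplastics were added, and bottles were shaken at 200 rpm until adsorption equilibrium. Supernatants were filtered through a glass microfiber filter before bisphenol quantification. Run in triplicate.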

[3] = water, ref Wu et al.^3; cited from earlier work
[4] = Physicochemical properties of the five bisphenols; details: calculated from log Kow and pKa
[5] = test system: grass carp hepatocyte cell line, L8824; test: cells; format: cell-based; details: for Cytotoxicity (proliferation reduction), L8824: high concentration (2 mg L^−1)
[6] = format: physicochemical; details: high concentration (2 mg L^−1)
[7] = test system: human breast adenocarcinoma cells, MCF-7; test: cells; format: cell-based; details: for Cytotoxicity (proliferation reduction), MCF-7: high concentration (2 mg L^−1)
[8] = calculated for concentration desorbed in warm-I
[9] = calculated for concentration desorbed in water

Oc1ccc(Cc2ccc(O)cc2)cc1 [BPF, bisphenol F]
HI, hysteresis index (Desorption isotherms; warm-I): <0
kFd, Freundlich constant for desorption (Desorption isotherms; warm-I (Table 2)): 0.388 mg^−1/n·L^−1/n·g^−1
n, surface heterogeneity constant (desorption) (Desorption isotherms; warm-I (Table 2)): 1.186
HI, hysteresis index (Desorption isotherms; water): 0.252
kFd, Freundlich constant for desorption (Desorption isotherms; water (Table 2)): 0.720 mg^−1/n·L^−1/n·g^−1
n, surface heterogeneity constant (desorption) (Desorption isotherms; water (Table 2)): 1.594
Fslow, slow fraction ([1]; cold-I, pH 7.5, 291 K): 0.335±0.002
krap, rapid desorption rate constant ([1]; cold-I, pH 7.5, 291 K): 0.662±0.241 10^-2 h^-1
kslow, slow desorption rate constant ([1]; cold-I, pH 7.5, 291 K): 6.906±0.579 10^-4 h^-1
kvs, very slow desorption rate constant ([1]; cold-I, pH 7.5, 291 K): 2.367±0.112 10^-5 h^-1
Fslow, slow fraction ([1]; warm-I, pH 6.5, 311 K): 0.308±0.003
Fvs, very slow fraction ([1]; warm-I, pH 6.5, 311 K): 0.005±0.001
krap, rapid desorption rate constant ([1]; warm-I, pH 6.5, 311 K): 1.744±0.373 10^-2 h^-1
kslow, slow desorption rate constant ([1]; warm-I, pH 6.5, 311 K): 9.877±1.415 10^-4 h^-1
kvs, very slow desorption rate constant ([1]; warm-I, pH 6.5, 311 K): 5.778±0.325 10^-5 h^-1
Fslow, slow fraction ([1]; water, pH 7.0, 291 K): 0.371±0.004
Fvs, very slow fraction ([1]; water, pH 7.0, 291 K): 0.051±0.002
krap, rapid desorption rate constant ([1]; water, pH 7.0, 291 K): 0.619±0.179 10^-2 h^-1
kslow, slow desorption rate constant ([1]; water, pH 7.0, 291 K): 6.659±0.441 10^-4 h^-1
kvs, very slow desorption rate constant ([1]; water, pH 7.0, 291 K): <0.01 10^-5 h^-1
amount of bisphenol adsorbed on the PVC [2]: 0.16 mg/g
kFa, Freundlich constant for adsorption [3]: 0.575 mg^−1/n·L^−1/n·g^−1
n, surface heterogeneity constant (adsorption) [3]: 1.13
log Dow [4]: 2.80
IC50 to L8824 ([5]; 72 h exposure, 291 K, MTT): 2.26 ± 0.43 µg/mL (≈ 11.3 µM)
Cytotoxicity (proliferation reduction), L8824 [5, 8]: 33.24%
Cytotoxicity (proliferation reduction), L8824 [5, 9]: 27.15%
IC50 ([5]; read-out: IC50 to L8824, 72 h exposure, 291 K, MTT): 11.3 ± 2.12 µM
desorbed concentration, Warm-I [6]: 0.59 mg/L
IC50 to MCF-7 ([7]; 72 h exposure, 311 K, MTT): 6.39 ± 0.34 µg/mL (≈ 31.9 µM)
Cytotoxicity (proliferation reduction), MCF-7 [7, 8]: 26.54%
Cytotoxicity (proliferation reduction), MCF-7 [7, 9]: 20.83%
IC50 ([7]; read-out: IC50 to MCF-7, 72 h exposure, 311 K, MTT): 31.9 ± 1.69 µM
